In ChEMBL document CHEMBL2375221, “Preparation and antimalarial activity of semisynthetic lycorenine derivatives” (Eur J Med Chem, 2013) one finds IC50 data, which are given here for 33 compounds.

For this assay, the system named is Plasmodium falciparum. The assay can be described thus: Antimalarial activity against chloroquine-sensitive Plasmodium falciparum F-32 Tanzania infected in blood assessed as decrease in parasitaemia after 48 hrs. Type of assay: functional, organism-based. The gist of the method:
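P. falciparum F-32 Tanzania (chloroquine-sensitive) grown in glucose-enriched RPMI 1640 with 10% human serum at 37 °C. After 24 h at 37 °C, the medium was replaced with fresh medium containing compound in DMSO at three concentrations (0.1, 1, 10). Incubation continued 48 h. On day three, a blood smear from each well was used to score parasitaemia versus control. IC50 was read graphically against concentration.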
For the compound `CN1CCC2=C[C@H](O)[C@H]3OC(=O)c4cc5c(cc4[C@@]3(O)[C@@H]21)OCO5`, the 50% inhibitory concentration (IC50) was 60.4 µM. For the compound `CN1CCC2=C[C@H](O)[C@H]3NC(=O)c4cc5c(cc4[C@H]3[C@@H]21)OCO5`, the concentration for half-maximal inhibition (IC50) was 18.8 µM. For `CC(=O)O[C@H]1C=C2CCN(C)[C@H]2[C@@H]2c3cc4c(cc3C(=O)O[C@@H]21)OCO4`, the IC50 came out at 58.8 µM. As for `CN1CCC2=C[C@H](OC(=O)c3cccnc3)[C@H]3OC(=O)c4cc5c(cc4[C@H]3[C@@H]21)OCO5`, the 50% inhibitory concentration (IC50) came to 49.8 µM. `CN1CCC2=C[C@H](OC(=O)c3ccc(Br)cc3)[C@H]3OC(=O)c4cc5c(cc4[C@H]3[C@@H]21)OCO5`: the half-inhibitory concentration (IC50) came out at 42.2 µM. The same measure for `CC(C)C(=O)O[C@H]1C=C2CCN(C)[C@H]2[C@@H]2c3cc4c(cc3C(=O)O[C@@H]21)OCO4`: 57.1 µM; for `COC(=O)c1cc(C(=O)OC)cc(C(=O)O[C@H]2C=C3CCN(C)[C@H]3[C@@H]3c4cc5c(cc4C(=O)O[C@@H]32)OCO5)c1`: 7.4 µM. Turning to `C=CCCC(=O)O[C@H]1C=C2CCN(C)[C@H]2[C@@H]2c3cc4c(cc3C(=O)O[C@@H]21)OCO4`, the IC50 came out at 55.4 µM. With `CN1CC=C2C=C[C@H]3OC(=O)c4cc5c(cc4[C@H]3[C@@H]21)OCO5` the figure was 94.1 µM. Take `CN1CC[C@]2(Cl)C=C[C@H]3OC(=O)c4cc5c(cc4[C@H]3[C@H]12)OCO5`: the IC50 is 84 µM.

For the compound `CCOC(=O)O[C@H]1C=C2CCN(C)[C@H]2[C@@H]2c3cc4c(cc3C(=O)O[C@@H]21)OCO4`, the IC50 stood at 61.8 µM. The same measure for `C=Cc1ccc(C(=O)O[C@H]2C=C3CCN(C)[C@H]3[C@@H]3c4cc5c(cc4C(=O)O[C@@H]32)OCO5)cc1`: 49.4 µM; for `CN1CCC2=C[C@H](O)[C@H]3OC(=O)c4cc(O)c(O)cc4[C@H]3[C@@H]21`: 9.9 µM. With `COc1cc2c(cc1OC)[C@@H]1[C@H](OC2=O)[C@@H](O)C=C2CCN(C)[C@H]21` the figure was 84.5 µM; with `C[N+]1([O-])CCC2=C[C@H](O)[C@H]3OC(=O)c4cc5c(cc4[C@H]3[C@@H]21)OCO5` (stereo partly drawn), 87.6 µM.

Consider `C[N+]1=CCC2=C[C@H](O)[C@H]3OC(=O)c4cc5c(cc4[C@H]3[C@@H]21)OCO5`, for which the IC50 was greater than 100 µM.

As for `COC(=O)c1cc2c(cc1-c1cc(OC(C)=O)cc3c1N(C)CC3)OCO2`, the IC50 came out at 70.4 µM. In the case of `CN1CC[C@@H]2C[C@H](O)[C@H]3OC(=O)c4cc5c(cc4[C@H]3[C@@H]21)OCO5`, the half-maximal inhibitory concentration (IC50) amounted to 78.8 µM. With `CN1CC[C@]2(Br)C[C@H](O)[C@H]3OC(=O)c4cc5c(cc4[C@H]3[C@H]12)OCO5` the figure was 58.7 µM; with `CN1CC[C@]2(O)[C@H](Br)[C@H](O)[C@H]3OC(=O)c4cc5c(cc4[C@H]3[C@H]12)OCO5`, 58.3 µM.

Turning to `CN1CC[C@@]2(O)[C@@H]1[C@@H]1c3cc4c(cc3C(=O)O[C@@H]1[C@@H](O)[C@@H]2O)OCO4`, the 50% inhibitory concentration (IC50) amounted to 68.7 µM. The same measure for `C=Cc1cccc(-c2cc3c(cc2C(=O)O)OCO3)c1N(C)C`: 67.5 µM; for `C=Cc1cccc(-c2cc3c(cc2C(=O)O)OCO3)c1N(C)CC`: 86.1 µM.

Consider `C=Cc1cccc(-c2cc3c(cc2C(=O)O)OCO3)c1N(C)CCCC`, for which the IC50 is greater than 100 µM. With `C=Cc1cccc(-c2cc3c(cc2C(=O)O)OCO3)c1N(C)CCCCCCCCCCC`, the IC50 is greater than 100 µM. Take `C=Cc1cccc(-c2cc3c(cc2C(=O)OC)OCO3)c1N(C)C`: the 50% inhibitory concentration (IC50) stood at 67.6 µM.

`C=Cc1cccc(-c2cc3c(cc2C(=O)OC)OCO3)c1N(C)CCCC`: the IC50 is 76.2 µM. The same measure for `CN1CCC2=C[C@H](OC(=O)c3cccc(C(=O)O[C@H]4C=C5CCN(C)[C@H]5[C@@H]5c6cc7c(cc6C(=O)O[C@@H]54)OCO7)c3)[C@H]3OC(=O)c4cc5c(cc4[C@H]3[C@@H]21)OCO5`: 1.3 µM; for `CN1CCC2=C[C@H](OC(=O)c3cccc(C(=O)O[C@H]4C=C5CCN(C)[C@H]5[C@@H]5c6cc7c(cc6C(=O)O[C@@H]54)OCO7)n3)[C@H]3OC(=O)c4cc5c(cc4[C@H]3[C@@H]21)OCO5`: 3.9 µM; for `CN1CCC2=C[C@H](OC(=O)c3ccc(C(=O)O[C@H]4C=C5CCN(C)[C@H]5[C@@H]5c6cc7c(cc6C(=O)O[C@@H]54)OCO7)cc3)[C@H]3OC(=O)c4cc5c(cc4[C@H]3[C@@H]21)OCO5`: 1.3 µM. With `CN1CCC2=C[C@H](OC(=O)CCCCC(=O)O[C@H]3C=C4CCN(C)[C@H]4[C@@H]4c5cc6c(cc5C(=O)O[C@@H]43)OCO6)[C@H]3OC(=O)c4cc5c(cc4[C@H]3[C@@H]21)OCO5` the figure was 4 µM; with `CN1CCC2=C[C@H](O)[C@H]3OC(=O)c4cc5c(cc4[C@H]3[C@@H]21)OCO5`, 12.7 µM. The same measure for `CN1CCC2=CC(=O)[C@H]3OC(=O)c4cc5c(cc4[C@H]3[C@@H]21)OCO5` [2-OXOHIPPEASTRINE]: 79.8 µM.
